Experimental data: ChEMBL document CHEMBL3124842, “Design, synthesis and evaluation of the antidepressant and anticonvulsant activities of triazole-containing quinolinones” (Eur J Med Chem, 2014)
Activity calls are given as the source filed them. The calls are words filed in the database; no cut-off is given here.

Tests used:
Mus musculus [1] = assay: Anticonvulsant activity in KunMing mouse assessed as protection against maximal electroshock-induced seizures at 300 mg/kg, ip after 4 hrs; format: functional, organism-based; parameters: dose 300 mg/kg
Outline: (§1)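 Mice (22 ± 2 g) given compounds in DMSO i.p. at 30, 100 and 300 mg/kg; seizures elicited by electroshock via ear stimulation. Protection = abolition of hind limb tonic extension, read at 0.5 and 4 h after injection. Value is the minimal dose active in half or more of the mice; 300 mg/kg was the top dose.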

Mus musculus [2] = assay: Anticonvulsant activity in KunMing mouse assessed as protection against maximal electroshock-induced seizures at 300 mg/kg, ip after 0.5 hrs; format: functional, organism-based; parameters: dose 300 mg/kg; outline: as §1
Mus musculus [3] = assay: Antidepressant activity in KunMing mouse assessed as immobility time at 50 mg/kg, ip by forced swimming test; format: functional; conditions: route intraperitoneal
Outline: (§2)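 Compounds in DMSO given i.p. to mice, n = 8 per group. Dose was 50 mg/kg, or 10, 25 and 50 mg/kg in the dose-response study. After 30 min each mouse was placed in a water-filled cylinder (water 18 cm deep, 23–25 °C). Immobility (upright floating, only slight movements) was timed over the last 4 min of 6 min. %DID = (A − B)/A × 100, where A is control immobility and B is test immobility. Mean ± SEM; ANOVA with Dunnett's test versus control.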

Mus musculus [4] = assay: Antidepressant activity in KunMing mouse assessed as decrease in immobility time at 50 mg/kg, ip by forced swimming test relative to control; format: functional; parameters: scale not given: the % may be the effect or the level left; conditions: route intraperitoneal; outline: as §2
Mus musculus [5] = assay: Neurotoxicity in KunMing mouse at 50 mg/kg, ip; format: toxicity, organism-based; parameters: dose 50 mg/kg, route intraperitoneal; conditions: in vivo
Mus musculus [6] = assay: Neurotoxicity in KunMing mouse assessed as motor impairment at 300 mg/kg, ip after 4 hrs by rotarod test; format: toxicity, organism-based; parameters: dose 300 mg/kg, route intraperitoneal; conditions: in vivo
Outline: (§3)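 Mice were trained on a 3.2 cm diameter rotarod turning at 10 rpm, then given compounds in DMSO i.p. at 30, 100 or 300 mg/kg. Neurotoxicity = failure to stay on the rod for at least 1 min in each trial, checked at 0.5 and 4 h. Value is the minimal dose toxic in half or more of the mice.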

Mus musculus [7] = assay: Neurotoxicity in KunMing mouse assessed as motor impairment at 300 mg/kg, ip after 0.5 hrs by rotarod test; format: toxicity, organism-based; parameters: dose 300 mg/kg, route intraperitoneal; conditions: in vivo; outline: as §3
Mus musculus [8] = assay: Neurotoxicity in ip dosed KunMing mouse assessed as motor impairment after 0.5 hrs by rotarod test; format: toxicity, organism-based; conditions: in vivo; outline: as §3
Mus musculus [9] = assay: Neurotoxicity in ip dosed KunMing mouse assessed as motor impairment after 4 hrs by rotarod test; format: toxicity, organism-based; conditions: in vivo; outline: as §3
Mus musculus [10] = assay: Anticonvulsant activity in ip dosed KunMing mouse assessed as protection against maximal electroshock-induced seizures after 0.5 hrs; format: functional; conditions: read-out: MED; outline: as §1
Mus musculus [11] = assay: Anticonvulsant activity in ip dosed KunMing mouse assessed as protection against maximal electroshock-induced seizures after 4 hrs; format: functional; conditions: read-out: MED; outline: as §1
Mus musculus [12] = assay: Anticonvulsant activity in KunMing mouse assessed as protection against maximal electroshock-induced seizures at 100 mg/kg, ip after 0.5 hrs relative to control; format: functional; conditions: route intraperitoneal; outline: as §1
Mus musculus [13] = assay: Antidepressant activity in KunMing mouse at 50 mg/kg, ip by tail suspension test; format: functional, organism-based; parameters: dose 50 mg/kg
Outline: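 Male KunMing mice (22 ± 2 g, n = 8 per group), dosed i.p. at 50 mg/kg from a dimethylsulfoxide solution. Each mouse was hung by the tail above the floor with adhesive tape about 1-2 cm from the tail tip. Immobility, meaning completely motionless and hanging passively, was timed over the last 6 min of a 7 min session. Read-out was mean ± SEM, compared with control by ANOVA followed by Dunnett's test.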

SMILES | Activity (Mus musculus [1]) | Activity (Mus musculus [2]) | Time (Mus musculus [3]) | Activity (Mus musculus [4]) | Activity (Mus musculus [5]) | Activity (Mus musculus [6]) | Activity (Mus musculus [7]) | MTC (Mus musculus [8]) | MTC (Mus musculus [9]) | minimal effective dose (Mus musculus [10]) | minimal effective dose (Mus musculus [11]) | Activity (Mus musculus [12]) | Activity (Mus musculus [13])
O=C1CCc2cc(-n3cnnc3)ccc2N1Cc1cccc(F)c1 | inactive | inactive | 43 s | 67% | Non-toxic | Non-toxic | Non-toxic |  |  |  |  |  | 
CCCCCCCCCCN1C(=O)CCc2cc(-n3cnnc3)ccc21 | inactive | inactive | 101 s | 22.6% | Non-toxic | Non-toxic | Non-toxic |  |  |  |  |  | 
O=C1NC(=O)C(c2ccccc2)(c2ccccc2)N1 [PHENYTOIN] |  |  |  |  |  |  |  | 100 mg/kg | 100 mg/kg | 30 mg/kg | 100 mg/kg |  | 
CCCCCN1C(=O)CCc2cc(-n3cnnc3)ccc21 | inactive |  | 129.8 s | 0.5% | Non-toxic |  |  | 300 mg/kg | 300 mg/kg | 100 mg/kg |  | 100% | 
O=C1CCc2cc(-n3cnnc3)ccc2N1Cc1ccc(Cl)cc1Cl |  |  | 105.8 s | 18.9% | Non-toxic | Non-toxic | Non-toxic |  |  | 300 mg/kg | 300 mg/kg |  | 
O=C1CCc2cc(-n3cnnc3)ccc2N1Cc1ccccc1 | inactive | inactive | 68.1 s | 47.8% | Non-toxic | Non-toxic | Non-toxic |  |  |  |  |  | 
CCCCCCCN1C(=O)CCc2cc(-n3cnnc3)ccc21 | inactive |  | 77.9 s | 40.3% | Non-toxic |  |  | 300 mg/kg | 300 mg/kg | 300 mg/kg |  |  | 
CCCC(CCC)C(=O)[O-].[Na+] [VALPROATE SODIUM] | inactive |  |  |  |  | Non-toxic | Non-toxic |  |  | 300 mg/kg |  |  | 
O=C1CCc2cc(-n3cnnc3)ccc2N1Cc1ccc(Cl)cc1 | inactive | inactive | 36.1 s | 72.3% | Non-toxic | Non-toxic | Non-toxic |  |  |  |  |  | 
O=C1CCc2cc(-n3cnnc3)ccc2N1Cc1cccc(C(F)(F)F)c1 |  |  | 93.3 s | 37.2% | Non-toxic | Non-toxic | Non-toxic |  |  | 300 mg/kg | 300 mg/kg |  | 
CCCCCCN1C(=O)CCc2cc(-n3cnnc3)ccc21 |  |  | 98.5 s | 24.5% | Non-toxic |  |  | 300 mg/kg | 300 mg/kg | 100 mg/kg | 300 mg/kg | 100% | 
O=C1CCc2cc(-n3cnnc3)ccc2N1Cc1c(Cl)cccc1Cl | inactive | inactive | 111 s | 15.7% | Non-toxic | Non-toxic | Non-toxic |  |  |  |  |  | 
O=C1CCc2cc(-n3cnnc3)ccc2N1Cc1ccccc1Cl |  | inactive | 77.8 s | 40.4% | Non-toxic | Non-toxic | Non-toxic |  |  |  | 300 mg/kg |  | 
CCCCN1C(=O)CCc2cc(-n3cnnc3)ccc21 | inactive | inactive | 70 s | 46.4% | Non-toxic |  | Non-toxic |  | 300 mg/kg |  |  |  | 
COc1ccc(CN2C(=O)CCc3cc(-n4cnnc4)ccc32)cc1 | inactive | inactive | 121.6 s | 6.8% | Non-toxic | Non-toxic | Non-toxic |  |  |  |  |  | 
O=C1CCc2cc(-n3cnnc3)ccc2N1Cc1ccc(F)cc1 |  | inactive | 71.1 s | 45.5% | Non-toxic | Non-toxic | Non-toxic |  |  |  | 300 mg/kg |  | 
CNCCC(Oc1ccc(C(F)(F)F)cc1)c1ccccc1 (centres undefined) [FLUOXETINE] |  |  | 65.9 s | 49.5% |  |  |  |  |  |  |  |  | Active
O=C1CCc2cc(-n3cnnc3)ccc2N1Cc1cccc(Cl)c1 |  | inactive | 53.4 s | 59.1% | Non-toxic | Non-toxic | Non-toxic |  |  |  | 300 mg/kg |  | 
Cc1ccc(CN2C(=O)CCc3cc(-n4cnnc4)ccc32)cc1 | inactive | inactive | 78.8 s | 39.6% | Non-toxic | Non-toxic | Non-toxic |  |  |  |  |  | 
CCCCCCCCN1C(=O)CCc2cc(-n3cnnc3)ccc21 |  |  | 83.3 s | 35.8% | Non-toxic |  | Non-toxic |  | 300 mg/kg | 300 mg/kg | 300 mg/kg |  | 
CCCN1C(=O)CCc2cc(-n3cnnc3)ccc21 | inactive | inactive | 123.6 s | 5.3% | Non-toxic |  | Non-toxic |  | 300 mg/kg |  |  |  | 
